# Laboratory results: ChEMBL document CHEMBL3085704, “Methyl-thiazoles: a novel mode of inhibition with the potential to develop novel inhibitors targeting InhA in Mycobacterium tuberculosis” (J Med Chem, 2013)
# How the values were obtained:
# [1] = target: T1, Enoyl-[acyl-carrier-protein] reductase [NADH] (Mycobacterium tuberculosis, UniProt P9WGR1); assay: Inhibition of wild type Mycobacterium tuberculosis inhA
# T1 sequence (P9WGR1 whole entry): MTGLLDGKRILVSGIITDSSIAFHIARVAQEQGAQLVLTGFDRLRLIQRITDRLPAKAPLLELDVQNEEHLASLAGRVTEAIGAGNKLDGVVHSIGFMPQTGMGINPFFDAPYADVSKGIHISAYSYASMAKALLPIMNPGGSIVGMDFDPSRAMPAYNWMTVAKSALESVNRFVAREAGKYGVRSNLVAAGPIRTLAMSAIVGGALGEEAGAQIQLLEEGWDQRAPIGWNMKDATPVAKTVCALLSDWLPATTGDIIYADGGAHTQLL
# [2] = system: Mycobacterium tuberculosis; assay: Antimycobacterial activity against Mycobacterium tuberculosis H37Rv ATCC 27294 assessed as parasite growth inhibition after 7 days by Alamar Blue assay; type: functional; conditions: H37Rv ATCC 27294, 168 h
# [3] = target: T1, Enoyl-[acyl-carrier-protein] reductase [NADH]; assay: Inhibition of Mycobacterium tuberculosis full length inhA expressed in Escherichia coli BL21 preincubated for 15 mins by fluorescence based assay in presence of NADH
# [4] = target: T1, Enoyl-[acyl-carrier-protein] reductase [NADH]; assay: Binding affinity to Mycobacterium tuberculosis NAD+-bound form of full length inhA (1 to 255) by isothermal titration calorimetry assay
# In short: (§1)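 InhA titrated with compound by isothermal titration calorimetry, either as apo enzyme or pre-bound to NADH or NAD+ cofactor. No enoyl-ACP substrate was present. ITC data were used mainly to derive Kd and binding stoichiometry.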
# [5] = target: T2, Enoyl-[acyl-carrier-protein] reductase [NADH] (Mycobacterium tuberculosis) (UniProt P9WGR1)
# T2 sequence (whole entry): T1 sequence (P9WGR1 whole entry)
# [6] = target: T2, Enoyl-[acyl-carrier-protein] reductase [NADH] (Mycobacterium tuberculosis); remark: listed apart in the source
# [7] = target: T1, Enoyl-[acyl-carrier-protein] reductase [NADH]; assay: Binding affinity to Mycobacterium tuberculosis NADH-bound form of full length inhA (1 to 255) by SPR assay
# Cytochrome P450 3A4 = Cytochrome P450 3A4 (Homo sapiens, UniProt P08684); assay: Inhibition of CYP3A4 (unknown origin); type: ADME
# [8] = target: T2, Enoyl-[acyl-carrier-protein] reductase [NADH] (Mycobacterium tuberculosis); conditions: 50 uM
# [9] = Cytotoxicity against human A549 cells assessed as growth inhibition after 7 days by Alamar Blue assay; type: cell-based; conditions: read-out: MIC
# [10] = target: T2, Enoyl-[acyl-carrier-protein] reductase [NADH] (Mycobacterium tuberculosis); conditions: 50 uM; remark: listed apart in the source
# [11] = Fraction unbound in plasma (unknown origin); type: ADME, cell-free
# [12] = target: T1, Enoyl-[acyl-carrier-protein] reductase [NADH]; assay: Binding affinity to Mycobacterium tuberculosis NADH-bound form full length inhA (1 to 255) by isothermal titration calorimetry assay; in short: as §1
# [13] = target: T2, Enoyl-[acyl-carrier-protein] reductase [NADH] (Mycobacterium tuberculosis); remark: listed apart in the source
# [14] = Aqueous solubility of the compound; type: physicochemical; conditions: buffer
# [15] = target: T3, Adenosine receptor A3 (Homo sapiens) (UniProt P0DMS8); assay: Inhibition of adenosine A3 receptor (unknown origin) at 30 uM
# T3 sequence (whole entry): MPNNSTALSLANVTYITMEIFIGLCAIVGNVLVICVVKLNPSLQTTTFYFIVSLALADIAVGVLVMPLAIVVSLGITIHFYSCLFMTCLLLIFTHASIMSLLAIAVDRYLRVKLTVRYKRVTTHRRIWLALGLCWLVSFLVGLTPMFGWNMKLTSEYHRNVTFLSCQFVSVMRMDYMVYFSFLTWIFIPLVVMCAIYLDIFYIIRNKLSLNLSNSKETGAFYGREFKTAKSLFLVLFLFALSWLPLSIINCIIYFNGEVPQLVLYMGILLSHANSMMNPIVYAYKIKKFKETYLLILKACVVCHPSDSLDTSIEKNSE
# Homo sapiens = species on record: Homo sapiens; assay: Inhibition of angiotensin receptor (unknown origin) at 30 uM
# [16] = target: T4, Adenosine receptor A1 (Homo sapiens) (UniProt P30542); assay: Inhibition of adenosine A1 receptor (unknown origin) at 30 uM
# T4 sequence (whole entry): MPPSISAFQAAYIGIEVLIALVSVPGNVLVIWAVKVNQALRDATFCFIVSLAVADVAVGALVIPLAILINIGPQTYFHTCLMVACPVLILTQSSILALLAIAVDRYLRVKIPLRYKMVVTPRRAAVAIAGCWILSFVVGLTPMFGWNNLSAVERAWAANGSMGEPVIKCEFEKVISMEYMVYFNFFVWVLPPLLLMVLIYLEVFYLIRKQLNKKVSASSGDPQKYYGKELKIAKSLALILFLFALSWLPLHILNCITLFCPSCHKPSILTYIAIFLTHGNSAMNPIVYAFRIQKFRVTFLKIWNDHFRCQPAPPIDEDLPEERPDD
# Adenosine receptor A1 = target: T5, Adenosine receptor A1 (Homo sapiens, UniProt P30542); assay: Inhibition of adenosine A1 receptor (unknown origin)
# T5 sequence (P30542 whole entry): T4 sequence (whole entry)
# Phosphodiesterase 4 = Phosphodiesterase 4 (Homo sapiens, UniProt P27815+Q08499+Q07343+Q08493); assay: Inhibition of PDE4 (unknown origin); type: protein assay
# [17] = target: 5-hydroxytryptamine receptor 2B (Homo sapiens, UniProt P41595); assay: Inhibition of 5HT2B receptor (unknown origin)
# [18] = system: Mycobacterium tuberculosis; assay: Antitubercular activity against Mycobacterium tuberculosis; type: functional
# Chain of Cytochrome P450 3A4 (P08684 whole entry): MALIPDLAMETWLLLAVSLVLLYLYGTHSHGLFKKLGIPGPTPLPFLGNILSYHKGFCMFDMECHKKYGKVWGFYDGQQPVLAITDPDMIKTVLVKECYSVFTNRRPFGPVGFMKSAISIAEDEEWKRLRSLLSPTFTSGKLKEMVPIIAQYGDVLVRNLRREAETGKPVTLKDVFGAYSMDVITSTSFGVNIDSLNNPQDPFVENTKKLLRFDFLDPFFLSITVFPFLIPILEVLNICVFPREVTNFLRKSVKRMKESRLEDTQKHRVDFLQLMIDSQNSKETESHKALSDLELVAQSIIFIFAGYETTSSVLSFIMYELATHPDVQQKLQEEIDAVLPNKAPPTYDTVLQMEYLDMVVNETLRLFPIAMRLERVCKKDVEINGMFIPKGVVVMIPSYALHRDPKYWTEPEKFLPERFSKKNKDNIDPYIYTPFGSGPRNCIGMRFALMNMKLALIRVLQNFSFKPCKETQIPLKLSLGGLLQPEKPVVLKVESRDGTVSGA
# Chain of 5-hydroxytryptamine receptor 2B (P41595 whole entry): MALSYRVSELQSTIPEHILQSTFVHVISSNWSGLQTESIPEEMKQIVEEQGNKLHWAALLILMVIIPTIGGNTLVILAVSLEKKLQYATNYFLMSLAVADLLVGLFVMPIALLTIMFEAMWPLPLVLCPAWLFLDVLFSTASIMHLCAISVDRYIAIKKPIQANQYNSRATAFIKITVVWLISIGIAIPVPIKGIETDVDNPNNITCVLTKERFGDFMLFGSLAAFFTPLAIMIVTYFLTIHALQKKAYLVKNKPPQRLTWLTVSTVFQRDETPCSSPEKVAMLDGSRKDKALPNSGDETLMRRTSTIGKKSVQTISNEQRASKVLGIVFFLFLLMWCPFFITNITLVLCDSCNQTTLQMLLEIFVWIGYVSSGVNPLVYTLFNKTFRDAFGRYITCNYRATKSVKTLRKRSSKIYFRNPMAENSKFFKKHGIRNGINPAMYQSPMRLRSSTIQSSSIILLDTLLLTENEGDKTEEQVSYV
smiles,measurement,setting,value
CCCCCCc1ccc(Oc2ccccc2C)c(O)c1,IC50,[1],22 nM
O=C1CC(c2nc3ccccc3n2Cc2ccccc2)CN1C1CCCCC1 (configuration not stated),MIC,[2],> 64 µM
same,IC50,[3],1000 nM
COC(=O)c1cnc2ccc(C#N)cc2c1NCCCc1ccccc1,MIC,[2],> 64 µM
same,IC50,[3],20 nM
Cc1csc([C@](C)(O)c2nnc(Nc3ccn(Cc4c(F)cccc4F)n3)s2)n1,Kd,[4],9300 nM
same,MIC,[2],0.19 µM
same,Tm,[5],54.2 °C
same,Tm,[6],56.5 °C
same,Kd,[7],11.5 nM
same,IC50,[3],3 nM
same,IC50,Cytochrome P450 3A4,1900 nM
same,ΔTm,[8],69.3 °C
same,MCC at 168 h,[9],78 µM
same,ΔTm,[10],55 °C
same,fraction unbound,[11],0.034
same,Kd,[12],13.7 nM
same,Tm,[13],55.2 °C
same,solubility,[14],208 µM
Cc1csc(C(C)(O)c2nnc(Nc3cc(C4CC4)n(Cc4c(F)cccc4F)n3)s2)n1 (racemic),MIC,[2],> 12.5 µM
same,IC50,[3],970 nM
Cc1csc(C(C)(O)c2nnc(NCC3CN(Cc4c(F)cccc4F)C(=O)O3)s2)n1 (racemic),MIC,[2],> 100 µM
same,IC50,[3],400 nM
Cc1csc(C(C)(O)c2nnc(NC(=O)c3ccn(Cc4c(F)cccc4F)n3)s2)n1 (racemic),MIC,[2],> 100 µM
same,IC50,[3],34000 nM
Cc1csc(C(C)(O)c2nnc(Nc3ccn(Cc4c(F)cccc4F)n3)s2)n1 (racemic),MIC,[2],0.5 µM
same,IC50,[3],4 nM
Cc1csc(C(C)(O)c2nnc(Nc3cnn(Cc4c(F)cccc4F)c3)s2)n1 (racemic),MIC,[2],7.5 µM
same,IC50,[3],234 nM
Cc1csc(C(C)(O)c2nnc(Nc3ncn(Cc4c(F)cccc4F)n3)s2)n1 (racemic),MIC,[2],0.391 µM
same,inhibition,[15],70%
same,IC50,[3],30 nM
same,IC50,Cytochrome P450 3A4,48000 nM
same,inhibition,Homo sapiens,69%
same,MCC at 168 h,[9],> 100 µM
same,fraction unbound,[11],0.143
same,solubility,[14],69 µM
same,inhibition,[16],63%
Cc1csc(C(C)(O)c2nnc(NC(=O)Cc3c(F)cccc3F)s2)n1 (racemic),IC50,Adenosine receptor A1,21000 nM
same,MIC,[2],3.75 µM
same,IC50,Phosphodiesterase 4,23000 nM
same,IC50,[3],200 nM
same,IC50,Cytochrome P450 3A4,> 50000 nM
same,MCC at 168 h,[9],> 100 µM
same,fraction unbound,[11],0.019
same,IC50,[17],64000 nM
same,solubility,[14],26 µM
Cc1csc(C(C)(O)c2nnc(Nc3cccc(Cc4c(F)cccc4F)n3)s2)n1 (racemic),MIC,[2],3.13 µM
same,IC50,[3],< 2 nM
Cc1csc(C(C)(O)c2nnc(Nc3nccc(Cc4c(F)cccc4F)n3)s2)n1 (racemic),MIC,[2],12.5 µM
same,IC50,[3],< 2 nM
NNC(=O)c1ccncc1 [ISONIAZID],MIC,[2],0.03 µg/mL
same,MIC,[18],0.05 µM
COc1c(N2C[C@@H]3CCCN[C@@H]3C2)c(F)cc2c(=O)c(C(=O)O)cn(C3CC3)c12 [MOXIFLOXACIN],MIC,[2],0.12 µg/mL
CC/C(C)=C1\OC(=O)[C@H](C)[C@H](O)[C@H](Cc2cccnc2)NC(=O)[C@@H](NC(=O)c2ncccc2O)[C@@H](C)OC1=O [PYRIDOMYCIN],MIC,[18],0.57 µM
CO[C@H]1/C=C/O[C@@]2(C)Oc3c(C)c(O)c4c(O)c(c(/C=N/N5CCN(C)CC5)c(O)c4c3C2=O)NC(=O)/C(C)=C\C=C\[C@H](C)[C@H](O)[C@@H](C)[C@@H](O)[C@@H](C)[C@H](OC(C)=O)[C@@H]1C [RIFAMPIN],MIC,[2],0.007 µg/mL
Oc1cc(Cl)ccc1Oc1ccc(Cl)cc1Cl [TRICLOSAN],MIC,[18],64 µM
